From ChEMBL document CHEMBL1687824, “Overexpression of patA and patB, which encode ABC transporters, is associated with fluoroquinolone resistance in clinical isolates of Streptococcus pneumoniae” (2011)
Values after ≈ are worked out from the molar mass of the structure shown.

What was measured:
Streptococcus pneumoniae [1] = assay: Antibacterial activity against fluoroquinolone, dye-resistant Streptococcus pneumoniae by standardized agar doubling dilution method in presence of 20 ug/ml reserpine efflux pump inhibitor; assay type: functional
How it was run: (§1)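 MIC by agar doubling dilution following BSAC guidelines. Strains grown in brain heart infusion broth 24 h at 37°C in 5% CO2. Where an efflux pump inhibitor applies, MIC redetermined with reserpine at 20 μg/ml or sodium orthovanadate at 50 μM. Synergy taken as a fall in MIC of ≥2 dilutions with inhibitor present. Dye resistance defined relative to R6 (both dyes ≥2 dilutions higher).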

Streptococcus pneumoniae [2] = assay: Antibacterial activity against fluoroquinolone-resistant Streptococcus pneumoniae by standardized agar doubling dilution method; assay type: functional; how it was run: as §1
Streptococcus pneumoniae [3] = assay: Antibacterial activity against fluoroquinolone-resistant Streptococcus pneumoniae by standardized agar doubling dilution method in presence of 20 ug/ml reserpine efflux pump inhibitor; assay type: functional; how it was run: as §1
Streptococcus pneumoniae [4] = assay: Antibacterial activity against Streptococcus pneumoniae M298 overexpressing patA, patB and inactivated patA with single mutation by standardized agar doubling dilution method; assay type: functional
How it was run: (§2)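 MICs determined by BSAC standardized agar doubling dilution. Strains were grown in brain heart infusion broth for 24 h at 37°C in 5% CO2. Inhibitor arms had reserpine at 20 μg/ml or sodium orthovanadate at 50 μM in the agar. Mutants were made by transforming magellan2 insertion amplimers into clinical isolates and selecting on spectinomycin 100 mg/liter, with a no-DNA spontaneous-mutation control.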

Streptococcus pneumoniae [5] = assay: Antibacterial activity against Streptococcus pneumoniae M45B overexpressing patA, patB and inactivated patB with single mutation by standardized agar doubling dilution method; assay type: functional
How it was run: (§3)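 MICs were determined by agar doubling dilution following BSAC guidelines, with no efflux inhibitor. Strains were grown in brain heart infusion broth for 24 h at 37°C in 5% CO2. Species identity was confirmed by Gram stain, optochin sensitivity and capsule test. Control strain R6 was tested alongside.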

Streptococcus pneumoniae [6] = assay: Antibacterial activity against Streptococcus pneumoniae M319 overexpressing patA, patB and inactivated patB with single mutation by standardized agar doubling dilution method; assay type: functional; how it was run: as §3
Streptococcus pneumoniae [7] = assay: Antibacterial activity against dye-resistant Streptococcus pneumoniae M55 DR overexpressing patA, patB by standardized agar doubling dilution method; assay type: functional; how it was run: as §3
Streptococcus pneumoniae [8] = assay: Antibacterial activity against Streptococcus pneumoniae M55B overexpressing patA, patB and inactivated patB with single mutation by standardized agar doubling dilution method; assay type: functional; how it was run: as §3
Streptococcus pneumoniae [9] = assay: Antibacterial activity against Streptococcus pneumoniae M46A overexpressing patA, patB and inactivated patA with single mutation by standardized agar doubling dilution method; assay type: functional; how it was run: as §3
Streptococcus pneumoniae [10] = assay: Antibacterial activity against fluoroquinolone, dye-resistant Streptococcus pneumoniae M74 overexpressing patA, patB by standardized agar doubling dilution method in presence of 20 ug/ml reserpine efflux pump inhibitor; assay type: functional; how it was run: as §1
Streptococcus pneumoniae [11] = assay: Antibacterial activity against Streptococcus pneumoniae M298 overexpressing patA, patB and inactivated patA with single mutation by standardized agar doubling dilution method in presence of 50 uM sodium orthovanadate efflux pump inhibitor; assay type: functional; how it was run: as §2
Streptococcus pneumoniae [12] = assay: Antibacterial activity against Streptococcus pneumoniae M306 overexpressing patA, patB and inactivated patB with single mutation by standardized agar doubling dilution method in presence of 50 uM sodium orthovanadate efflux pump inhibitor; assay type: functional; how it was run: as §2
Streptococcus pneumoniae [13] = assay: Antibacterial activity against wild type Streptococcus pneumoniae R6 by standardized agar doubling dilution method in presence of 20 ug/ml reserpine efflux pump inhibitor; assay type: functional; how it was run: as §1
Streptococcus pneumoniae [14] = assay: Antibacterial activity against wild type Streptococcus pneumoniae M3 NCTC 7466 type 2 by standardized agar doubling dilution method in presence of 20 ug/ml reserpine efflux pump inhibitor; assay type: functional; how it was run: as §1
Streptococcus pneumoniae [15] = assay: Antibacterial activity against wild type Streptococcus pneumoniae M4 NCTC 7465 type 1 by standardized agar doubling dilution method in presence of 20 ug/ml reserpine efflux pump inhibitor; assay type: functional; how it was run: as §1
Streptococcus pneumoniae [16] = assay: Antibacterial activity against wild type Streptococcus pneumoniae R6 by standardized agar doubling dilution method; assay type: functional; how it was run: as §1
Streptococcus pneumoniae [17] = assay: Antibacterial activity against fluoroquinolone, dye-resistant Streptococcus pneumoniae M86 overexpressing patA, patB by standardized agar doubling dilution method in presence of 20 ug/ml reserpine efflux pump inhibitor; assay type: functional; how it was run: as §1
Streptococcus pneumoniae [18] = assay: Antibacterial activity against Streptococcus pneumoniae M86A overexpressing patA, patB and inactivated patA with single mutation by standardized agar doubling dilution method in presence of 20 ug/ml reserpine efflux pump inhibitor; assay type: functional
How it was run: (§4)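 MICs were determined by BSAC agar doubling dilution in the presence of reserpine at 20 μg/ml. Strains were grown in BHI broth for 24 h at 37°C in 5% CO2, with R6 as control. Synergy was defined as an MIC drop of ≥2 dilutions with the inhibitor.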

Streptococcus pneumoniae [19] = assay: Antibacterial activity against Streptococcus pneumoniae M86B overexpressing patA, patB and inactivated patB with single mutation by standardized agar doubling dilution method in presence of 20 ug/ml reserpine efflux pump inhibitor; assay type: functional; how it was run: as §4
Streptococcus pneumoniae [20] = assay: Antibacterial activity against fluoroquinolone, dye-resistant Streptococcus pneumoniae M296 overexpressing patA, patB by standardized agar doubling dilution method in presence of 20 ug/ml reserpine efflux pump inhibitor; assay type: functional; how it was run: as §1
Streptococcus pneumoniae [21] = assay: Antibacterial activity against dye-resistant Streptococcus pneumoniae M55 DR overexpressing patA, patB by standardized agar doubling dilution method in presence of 20 ug/ml reserpine efflux pump inhibitor; assay type: functional; how it was run: as §1
Streptococcus pneumoniae [22] = assay: Antibacterial activity against dye-resistant Streptococcus pneumoniae M46 DR overexpressing patA, patB by standardized agar doubling dilution method in presence of 20 ug/ml reserpine efflux pump inhibitor; assay type: functional; how it was run: as §4
Streptococcus pneumoniae [23] = assay: Antibacterial activity against fluoroquinolone, dye-susceptible Streptococcus pneumoniae M295 S overexpressing patA, patB by standardized agar doubling dilution method in presence of 20 ug/ml reserpine efflux pump inhibitor; assay type: functional; how it was run: as §1
Streptococcus pneumoniae [24] = assay: Antibacterial activity against fluoroquinolone, dye-resistant Streptococcus pneumoniae M86 overexpressing patA, patB by standardized agar doubling dilution method in presence of 50 uM sodium orthovanadate efflux pump inhibitor; assay type: functional; how it was run: as §1
Streptococcus pneumoniae [25] = assay: Antibacterial activity against Streptococcus pneumoniae M86A overexpressing patA, patB and inactivated patA with single mutation by standardized agar doubling dilution method in presence of 50 uM sodium orthovanadate efflux pump inhibitor; assay type: functional
How it was run: (§5)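 MICs were determined by BSAC agar doubling dilution in the presence of sodium orthovanadate at 50 μM. Cultures were grown in BHI broth for 24 h at 37°C in 5% CO2, with R6 as control. Synergy was defined as an MIC reduction of ≥2 dilutions with the inhibitor present.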

Streptococcus pneumoniae [26] = assay: Antibacterial activity against Streptococcus pneumoniae M86B overexpressing patA, patB and inactivated patB with single mutation by standardized agar doubling dilution method in presence of 50 uM sodium orthovanadate efflux pump inhibitor; assay type: functional; how it was run: as §5
Streptococcus pneumoniae [27] = assay: Antibacterial activity against dye-resistant Streptococcus pneumoniae M55 DR overexpressing patA, patB by standardized agar doubling dilution method in presence of 50 uM sodium orthovanadate efflux pump inhibitor; assay type: functional; how it was run: as §1
Streptococcus pneumoniae [28] = assay: Antibacterial activity against dye-resistant Streptococcus pneumoniae M46 DR overexpressing patA, patB by standardized agar doubling dilution method in presence of 50 uM sodium orthovanadate efflux pump inhibitor; assay type: functional; how it was run: as §5
Streptococcus pneumoniae [29] = assay: Antibacterial activity against wild-type Streptococcus pneumoniae R6 by standardized agar doubling dilution method
Streptococcus pneumoniae [30] = assay: Antibacterial activity against wild-type Streptococcus pneumoniae R6 by standardized agar doubling dilution method in presence of 20 ug/ml reserpine efflux pump inhibitor

| SMILES | MIC90 (Streptococcus pneumoniae [1]) | MIC90 (Streptococcus pneumoniae [2]) | MIC90 (Streptococcus pneumoniae [3]) | MIC (Streptococcus pneumoniae [4]) | MIC (Streptococcus pneumoniae [5]) | MIC (Streptococcus pneumoniae [6]) | MIC (Streptococcus pneumoniae [7]) | MIC (Streptococcus pneumoniae [8]) | MIC (Streptococcus pneumoniae [9]) | MIC (Streptococcus pneumoniae [10]) | MIC (Streptococcus pneumoniae [11]) | MIC (Streptococcus pneumoniae [12]) | also measured |
| --- | --- | --- | --- | --- | --- | --- | --- | --- | --- | --- | --- | --- | --- |
| O=C(O)c1cn(C2CC2)c2cc(N3CCNCC3)c(F)cc2c1=O [CIPROFLOXACIN] | 4 µg/mL | 8 µg/mL (≈ 24.1 µM) | 4 µg/mL | 8 µg/mL (≈ 24.1 µM) | 1 µg/mL (≈ 3.02 µM) | 16 µg/mL (≈ 48.3 µM) | 0.25 µg/mL (≈ 0.754 µM) | 2 µg/mL (≈ 6.04 µM) | 0.12 µg/mL (≈ 0.362 µM) | 32 µg/mL | 8 µg/mL | 4 µg/mL | – |
| CC[n+]1c(-c2ccccc2)c2cc(N)ccc2c2ccc(N)cc21.[Br-] [HOMIDIUM BROMIDE] | 0.5 µg/mL | 2 µg/mL | 0.5 µg/mL | 0.5 µg/mL | 0.5 µg/mL | 0.5 µg/mL | 16 µg/mL | 0.5 µg/mL | 0.5 µg/mL | 0.5 µg/mL | 0.5 µg/mL | 0.5 µg/mL | MIC (Streptococcus pneumoniae [13]): 0.3 µg/mL; MIC (Streptococcus pneumoniae [14]): 0.5 µg/mL; MIC (Streptococcus pneumoniae [15]): 0.3 µg/mL; MIC (Streptococcus pneumoniae [16]): 1 µg/mL; MIC (Streptococcus pneumoniae [17]): 0.5 µg/mL; MIC (Streptococcus pneumoniae [18]): 0.5 µg/mL; MIC (Streptococcus pneumoniae [19]): 0.5 µg/mL; MIC (Streptococcus pneumoniae [20]): 0.5 µg/mL; MIC (Streptococcus pneumoniae [21]): 0.5 µg/mL; MIC (Streptococcus pneumoniae [22]): 0.5 µg/mL; MIC (Streptococcus pneumoniae [23]): 0.25 µg/mL; MIC (Streptococcus pneumoniae [24]): 0.5 µg/mL; MIC (Streptococcus pneumoniae [25]): 0.5 µg/mL; MIC (Streptococcus pneumoniae [26]): 0.5 µg/mL; MIC (Streptococcus pneumoniae [27]): 1 µg/mL; MIC (Streptococcus pneumoniae [28]): 1 µg/mL; MIC (Streptococcus pneumoniae [29]): 1 µg/mL; MIC (Streptococcus pneumoniae [30]): 0.25 µg/mL |
